# According to ChEMBL document CHEMBL4350958, “Rational Design of Short Peptide Variants by Using Kunitzin-RE, an Amphibian-Derived Bioactivity Peptide, for Acquired Potent Broad-Spectrum Antimicrobial and Improved Therapeutic Potential of Commensalism Coinfection of Pathogens” (J Med Chem, 2019):
# Calls of active or inactive are those of the source. The rule behind the calls is not given here.
# What was measured:
# Staphylococcus aureus [1] = assay: Bactericidal activity against Staphylococcus aureus ATCC 29213 assessed as reduction in bacterial growth at MBC by time-kill assay; assay type: functional, organism-based
# Outline: (§1)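 Time-kill assay. E. coli ATCC 25922, S. aureus ATCC 29213 or C. albicans cgmcc 2.2086 at a final 0.5-1×10^5 CFU mL-1 treated at 1×MBC/MFC. Aliquots collected at different times to calculate survival, with an untreated control. Mean of three independent experiments, each with three technical replicates.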
# Lipid bilayer [2] = assay: Induction of membrane disruption in PC/CL large unilamellar vesicles assessed as calcein-entrapped liposome leakage at 1 uM after 15 mins by spectrofluorophotometric assay relative to control; conditions: artificial membrane, 0.25 h
# Escherichia coli [3] = assay: Bactericidal activity against Escherichia coli ATCC 25922 assessed as reduction in bacterial growth at MBC by time-kill assay; assay type: functional, organism-based; outline: as §1
# RAW264.7 = assay: Cytotoxicity against mouse RAW264.7 cells assessed as cell viability at 2 to 64 uM measured after 18 to 24 hrs by MTT assay relative to control; assay type: cell-based; conditions: raw264.7, 64 µM
# Outline: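 MTT assay: RAW264.7 cells seeded at 1.0–2.0×10^4 per well and exposed to peptide (2–64 µM) for 18–24 h at 37 °C in 5% CO2. MTT (0.5 mg/mL) added for 4 h, formazan dissolved in DMSO, read at 570 nm. At least three independent experiments with triplicate wells.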
# Escherichia coli [4] = assay: Induction of morphological changes in Escherichia coli ATCC 25922 assessed as membrane creping at MBD measured after 1 hr by scanning electron microscopic analysis; assay type: functional, organism-based
# Candida albicans [5] = assay: (§2) Antifungal activity against Candida albicans cgmcc2.2086 infected in C57BL/6 mouse model of keratitis assessed as reduction in clinical score at 1 to 5 mg/ml administered as topical eye drop every 5 mins for first 4 hrs and every 30 mins for next 7 hrs measured post-last dose; assay type: functional, organism-based
# Pseudomonas aeruginosa [6] = assay: Bactericidal activity against melittin-resistant Pseudomonas aeruginosa ATCC 27853 incubated for 24 hrs followed by replating on agar plate and measured after overnight incubation; assay type: functional, organism-based
# Candida albicans [7] = assay: Antifungal activity against Candida albicans cgmcc2.2086 infected in C57BL/6 mouse model of keratitis assessed as appearance of transparent irises at 1 to 5 mg/ml administered as topical eye drop every 5 mins for first 4 hrs and every 30 mins for next 7 hrs measured post-last dose; assay type: functional, organism-based
# Staphylococcus aureus [8] = assay: Induction of morphological changes in Staphylococcus aureus ATCC 29213 assessed as appearance of intracellular empty areas at MBD measured after 1 hr by transmission electron microscopic analysis; assay type: functional, organism-based
# Staphylococcus aureus [9] = assay: Induction of morphological changes in Staphylococcus aureus ATCC 29213 assessed as hole formation at MBD measured after 1 hr by atomic force microscopic analysis; assay type: functional, organism-based
# Staphylococcus aureus [10] = assay: Induction of morphological changes in Staphylococcus aureus ATCC 29213 assessed as cytoplasmic leakage at MBD measured after 1 hr by transmission electron microscopic analysis; assay type: functional, organism-based
# Staphylococcus aureus [11] = assay: Induction of morphological changes in Staphylococcus aureus ATCC 29213 assessed as cell content leakage at MBD measured after 1 hr by atomic force microscopic analysis; assay type: functional, organism-based
# Escherichia coli [12] = assay: Induction of morphological changes in Escherichia coli ATCC 25922 assessed as hole formation at MBD measured after 1 hr by scanning electron microscopic analysis; assay type: functional, organism-based
# Escherichia coli [13] = assay: Induction of outer membrane permeabilization in Escherichia coli ATCC 25922 at sub-MIC by NPN-dye based assay relative to control
# Outline: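 Mid-log E. coli ATCC 25922 (OD600 0.2) preloaded 30 min with 10 μM NPN in 5 mM HEPES, pH 7.4, 5 mM glucose; cells mixed with equal volume of peptide solutions (1 to 64 μM). Fluorescence (ex 350, em 420 nm) read until plateau, background-subtracted, expressed as % NPN uptake relative to 10 μg/mL polymyxin B (100%). Three independent experiments, triplicate each.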
# Lipid bilayer [14] = assay: Induction of membrane disruption in PG/CL/PE large unilamellar vesicles assessed as calcein-entrapped liposome leakage at 8 uM after 15 mins by spectrofluorophotometric assay relative to control
# Outline: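 Calcein (70 mM)-loaded LUVs of PG/CL/PE (2:1:7 w/w/w, E. coli membrane mimic), made by freeze-thaw and 100-nm extrusion, free dye removed on Sephadex G-50. LUVs (100 μM) exposed to peptide (1–64 μM) for 15 min. Leakage read at ex 490/em 520 nm: liposomes alone are background, Triton X-100 is 100%. Independent triplicates.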
# Pseudomonas aeruginosa [15] = assay: Bactericidal activity against gentamicin-resistant Pseudomonas aeruginosa ATCC 27853 incubated for 24 hrs followed by replating on agar plate and measured after overnight incubation; assay type: functional, organism-based
# Candida albicans [16] = assay: Fungicidal activity against Candida albicans cgmcc2.2086 assessed as reduction in bacterial growth at MFC measured within 3 mins by time-kill assay relative to control; assay type: functional; set-up: scale not given: the % may be the effect or the level left
# Outline: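 Time-kill: cells at a final 0.5–1×10^5 CFU/mL were exposed to peptide at 1×MBC/MFC. Aliquots were removed at intervals to count survivors against an untreated control. Means of three independent experiments, each with three technical replicates.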
# Staphylococcus aureus [17] = assay: Induction of morphological changes in Staphylococcus aureus ATCC 29213 assessed as membrane blebbing at MBD measured after 1 hr by atomic force microscopic analysis; assay type: functional, organism-based
# Candida albicans [18] = assay: as §2, with “fungal hyphae infiltration into corneal stroma” for “clinical score”, “dose by periodic acid schiff staining-based histological analysis” for “dose”; assay type: functional, organism-based
# Staphylococcus aureus [19] = assay: Antibacterial activity against Staphylococcus aureus ATCC 29213 assessed as ratio of MIC95 in presence of CaCl2 to in absence of CaCl2; assay type: functional
# Outline: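 S. aureus ATCC 29213, mid-log, (0.5–1) × 10^5 CFU/mL final in MHB, with or without 2 mM CaCl2 (final). Peptide serially diluted in 0.2% BSA and mixed 1:1 with cells, 24 h at 37 °C. MIC is the lowest concentration inhibiting 95% of growth by A492. Three independent experiments, each with three technical replicates.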
# Escherichia coli [20] = assay: Induction of morphological changes in Escherichia coli ATCC 25922 assessed as cell content leakage at MBD measured after 1 hr by scanning electron microscopic analysis; assay type: functional, organism-based
# Candida albicans [21] = assay: Antifungal activity against Candida albicans cgmcc2.2086 infected in C57BL/6 mouse model of keratitis assessed as appearance of transparent corneas at 1 to 5 mg/ml administered as topical eye drop every 5 mins for first 4 hrs and every 30 mins for next 7 hrs measured post-last dose; assay type: functional, organism-based
# [22] = Conformational stability in 50% trifluoro-ethyl alcohol assessed as alpha-helical structural propensity at 35 uM by CD spectra analysis; assay type: physicochemical
# Outline: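 CD spectra from 190 to 250 nm of peptide at 35 μM in 10 mM PBS, 30 mM SDS micelles or 50% TFE, recorded in a 1.0-mm quartz cell. Ellipticity was converted to mean residue ellipticity. Three independent scans, each averaged over more than 3 runs.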
compound,measurement,setting,value
CC[C@H](C)[C@H](NC(=O)CN)C(=O)NCC(=O)N[C@@H](C)C(=O)N[C@H](C(=O)N[C@@H](CC(C)C)C(=O)N[C@@H](CCCCN)C(=O)N[C@H](C(=O)N[C@@H](CC(C)C)C(=O)N[C@H](C(=O)N[C@H](C(=O)NCC(=O)N[C@@H](CC(C)C)C(=O)N1CCC[C@H]1C(=O)N[C@@H](C)C(=O)N[C@@H](CC(C)C)C(=O)N[C@H](C(=O)N[C@@H](CO)C(=O)N[C@@H](Cc1c[nH]c2ccccc12)C(=O)N[C@H](C(=O)N[C@@H](CCCCN)C(=O)N[C@@H](CCCNC(=N)N)C(=O)N[C@@H](CCCCN)C(=O)N[C@@H](CCCNC(=N)N)C(=O)N[C@@H](CCC(N)=O)C(=O)N[C@@H](CCC(N)=O)C(N)=O)[C@@H](C)CC)[C@@H](C)CC)[C@@H](C)O)[C@@H](C)O)C(C)C)C(C)C [MELITTIN],Activity,Staphylococcus aureus [1],Active
same,Activity,Lipid bilayer [2],> 85%
same,Activity,Escherichia coli [3],Active
same,Activity,RAW264.7,Toxic
H-AARIILRWRFR-NH2,Activity,Escherichia coli [4],Active
same,Activity,Candida albicans [5],Active
same,Activity,Pseudomonas aeruginosa [6],Active
same,Activity,Candida albicans [7],Active
same,Activity,Staphylococcus aureus [8],Active
same,Activity,Staphylococcus aureus [9],Active
same,Activity,Staphylococcus aureus [10],Active
same,Activity,Staphylococcus aureus [11],Active
same,Activity,Escherichia coli [12],Active
same,Activity,Escherichia coli [13],15%
same,Activity,Lipid bilayer [14],> 40%
same,Activity,Pseudomonas aeruginosa [15],Active
same,Activity,Candida albicans [16],99.99%
same,Activity,Staphylococcus aureus [17],Active
same,Activity,Candida albicans [18],Active
same,Ratio,Staphylococcus aureus [19],4
same,Activity,Escherichia coli [20],Active
same,Activity,Candida albicans [21],Active
H-AARRILRWIFR-NH2,Stability,[22],Stable
